Measurements reported in ChEMBL document CHEMBL5357066, “Development of Novel Membrane Disrupting Lipoguanidine Compounds Sensitizing Gram-Negative Bacteria to Antibiotics” (ACS Med Chem Lett, 2024).

Columns and labels:
Type in all cases: functional
[1] = tested on: Acinetobacter baumannii; test: Synergistic antibacterial activity against Acinetobacter baumannii AYE assessed as fold change in rifampicin MIC at <=0.25 times MIC incubated for overnight by microbroth dilution checkerboard assay relative to rifampicin alone
Summary of the method: (§1)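 Checkerboard microdilution under MIC conditions (TSB, overnight, 37 °C). Two-fold series of each agent were combined on one plate before bacteria were added, and single-agent MICs were measured on the same plate. FIC = sum of combination MIC/alone MIC for each agent, taken from the most synergistic well. Three independent repeats, mean ± SD. ≤0.5 was taken as strong synergy and 0.5–<1 as weak.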

[2] = tested on: Acinetobacter baumannii; test: Synergistic antibacterial activity against Acinetobacter baumannii AYE assessed as rifampicin MIC at <=0.25 times MIC incubated for overnight by microbroth dilution checkerboard assay; summary of the method: as §1
[3] = tested on: Pseudomonas aeruginosa; test: Synergistic antibacterial activity against Pseudomonas aeruginosa NCTC 13437 assessed as rifampicin MIC at <=0.25 times MIC incubated for overnight by microbroth dilution checkerboard assay
Summary of the method: (§2)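 Checkerboard microdilution in Tryptic Soy Broth, run like the MIC assay. Overnight TSB cultures were back-diluted to OD 0.01 and added 1:1 to the combined two-fold series of both agents, then incubated overnight at 37 °C. Growth/no-growth was called at <0.1 OD600. MICs alone were read on the same plates. FIC index came from the most synergistic well; three independent repeats, mean ± SD.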

[4] = tested on: Klebsiella pneumoniae; test: Synergistic antibacterial activity against Klebsiella pneumoniae NCTC 13368 assessed as fold change in rifampicin MIC at <=0.25 times MIC incubated for overnight by microbroth dilution checkerboard assay relative to rifampicin alone
Summary of the method: (§3)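 Checkerboard run under the MIC conditions (TSB, overnight, 37 °C). Antibiotic and lipoguanidine 2-fold series were combined on one plate before bacteria were added. Growth/no-growth was scored as for the MIC (<0.1 OD600). Single-agent MICs were measured on the same plates. Three independent repeats were done.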

[5] = tested on: Pseudomonas aeruginosa; test: Synergistic antibacterial activity against Pseudomonas aeruginosa PAO1 assessed as rifampicin MIC at <=0.25 times MIC incubated for overnight by microbroth dilution checkerboard assay; summary of the method: as §2
[6] = tested on: Pseudomonas aeruginosa; test: Synergistic antibacterial activity against Pseudomonas aeruginosa PAO1 assessed as fold change in rifampicin MIC at <=0.25 times MIC incubated for overnight by microbroth dilution checkerboard assay relative to rifampicin alone; summary of the method: as §2
[7] = tested on: Pseudomonas aeruginosa; test: Synergistic antibacterial activity against Pseudomonas aeruginosa NCTC 13437 assessed as fold change in rifampicin MIC at <=0.25 times MIC incubated for overnight by microbroth dilution checkerboard assay relative to rifampicin alone; summary of the method: as §2
[8] = tested on: Klebsiella pneumoniae; test: Synergistic antibacterial activity against […] Klebsiella pneumoniae M6 assessed as rifampicin MIC at <=0.25 times MIC incubated for overnight by microbroth dilution checkerboard assay; summary of the method: as §3
[9] = tested on: Escherichia coli; test: Synergistic antibacterial activity against Escherichia coli NCTC 12923 assessed as fold change in rifampicin MIC at <=0.25 times MIC incubated for overnight by microbroth dilution checkerboard assay relative to rifampicin alone; summary of the method: as §1
[10] = tested on: Acinetobacter baumannii; test: Synergistic antibacterial activity against Acinetobacter baumannii ATCC 17978 assessed as fold change in rifampicin MIC at <=0.25 times MIC incubated for overnight by microbroth dilution checkerboard assay relative to rifampicin alone; summary of the method: as §1
[11] = tested on: Klebsiella pneumoniae; test: Synergistic antibacterial activity against Klebsiella pneumoniae NCTC 13368 assessed as rifampicin MIC at <=0.25 times MIC incubated for overnight by microbroth dilution checkerboard assay; summary of the method: as §1
[12] = tested on: Acinetobacter baumannii; test: Synergistic antibacterial activity against Acinetobacter baumannii ATCC 17978 assessed as rifampicin MIC at <=0.25 times MIC incubated for overnight by microbroth dilution checkerboard assay; summary of the method: as §1
[13] = tested on: Escherichia coli; test: Synergistic antibacterial activity against Escherichia coli NCTC 12923 assessed as rifampicin MIC at <=0.25 times MIC incubated for overnight by microbroth dilution checkerboard assay; summary of the method: as §1

Structure (SMILES) | fold change (FC) [1] | MIC [2] [µg/mL] | MIC [3] [µg/mL] | fold change (FC) [4] | MIC [5] [µg/mL] | fold change (FC) [6] | fold change (FC) [7] | MIC [8] [µg/mL] | fold change (FC) [9] | fold change (FC) [10] | MIC [11] [µg/mL] | MIC [12] [µg/mL] | MIC [13] [µg/mL]
CCCCCCCCCCNC(=N)NCCCCN(C)C | >=4 | ≤ 0.125 | 0.5 | >=4 | 0.5 | >=4 | >=4 | ≤ 0.125 | >=4 | >=4 | 1 | ≤ 0.125 | ≤ 0.125
CCCCCCCCCCNC(=N)NCCCC(=O)O | 0 | 8 | 32 | 0 | 32 | 0 | 0 | 32 | 0 | 0 | 32 | 2 | 32
CCCCCCCC/C=C\CCCCCCCCNC(=N)NCCCCCCCCCC | 0 | 32 | 64 | 0 | 64 | 0 | 0 | 64 | 0 | 0 | 128 | 8 | 32
CCCCCCCCCCCC(=O)NCCCC | 0 | 16 | 32 | 0 | 32 | 0 | 0 | 32 | 0 | 0 | 32 | 4 | 32
CCCCCCCCCCNC(=N)NCCCCN1CCCC1 | >=4 | ≤ 0.125 | 2 | >=4 | 0.5 | >=4 | >=4 | ≤ 0.125 | >=4 | >=4 | 0.5 | ≤ 0.125 | ≤ 0.125
CCCCCCCCCCCC(=O)NCCCCN | 0 | 32 | 32 | 0 | 64 | 0 | 0 | 32 | 0 | 0 | 128 | 4 | 32
CCCCCCCC/C=C\CCCCCCCC(=O)NCCCCN | 0 | 16 | 64 | 0 | 64 | 0 | 0 | 64 | 0 | 0 | 32 | 4 | 32
CCCCCCCCCCCCCCCCCCNC(=O)NCCCCN | 0 | 0.5 | 16 | 0 | 16 | 0 | 0 | 16 | 0 | 0 | 32 | 2 | 16
